# Test results taken from ChEMBL document CHEMBL1811838, “Antimalarial activity of natural and synthetic prodiginines” (J Med Chem, 2011).
# The source made the active and inactive calls. The calls are words filed in the database; no cut-off is given here.
# What was measured:
# Mus musculus [1] = experiment: Toxicity in Plasmodium yoelii infected CF-1 mouse assessed as temporary weight loss at 100 mg/kg, po qd for 3 days; assay type: organism-based; design: dose 100 mg/kg, route oral; settings: in vivo, 72 h
# Procedure, shortened: (§1)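 Female outbred CF-1 mice infected iv (tail vein) with 5 × 10^5 P. yoelii Kenya-infected erythrocytes. Groups of five given compound or vehicle alone by gavage in caprylic/capric triglyceride once daily for 3 days starting 24 h post-infection. One day after last dose, Giemsa-stained thin smears scored microscopically for % infected erythrocytes vs untreated controls. Group mean weight day 3 vs day 0. Smear-negative mice followed; parasite-free at 28 days counted cured.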
# Plasmodium yoelii [2] = experiment: Antimalarial activity Plasmodium yoelii infected in CF-1 mouse assessed as complete parasite clearance at 100 mg/kg, po qd for 3 days administered 24 hrs after infection measured after 24 hrs last dose; assay type: functional, organism-based; design: dose 100 mg/kg; procedure, shortened: as §1
# Plasmodium yoelii [3] = experiment: Antimalarial activity Plasmodium yoelii infected in CF-1 mouse assessed as reduction of parasitemia at 25 mg/kg, po qd for 3 days administered 24 hrs after infection measured after 24 hrs last dose relative to control; assay type: functional; design: scale not given: the % may be the effect or the level left; procedure, shortened: as §1
# Plasmodium falciparum [4] = experiment: Antimalarial activity Plasmodium falciparum D6 after 72 hrs by SYBR Green I based fluorescence assay; assay type: functional, organism-based; settings: D6, 72 h
# Procedure, shortened: (§2)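 P. falciparum (D6 pansensitive; Dd2 MDR) cultured under standard conditions and grown 72 h with varying compound concentrations, chloroquine positive control or no drug, each condition in quadruplicate. Growth measured by SYBR Green I fluorescence with minor modifications; IC50 = concentration inhibiting growth by 50%.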
# Plasmodium yoelii [5] = experiment: Antimalarial activity Plasmodium yoelii infected in CF-1 mouse assessed as reduction of parasitemia at 5 mg/kg, po qd for 3 days administered 24 hrs after infection measured after 24 hrs last dose relative to control; assay type: functional; design: scale not given: the % may be the effect or the level left
# Procedure, shortened: (§3)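 Female outbred CF-1 mice were infected i.v. via the tail vein with 5 × 10^5 P. yoelii Kenya-infected erythrocytes, in groups of five. Compound or vehicle alone was given by gavage in caprylic/capric triglyceride once daily for 3 days, starting 24 h post-infection. One day after the last dose, Giemsa-stained thin smears were scored by microscopy for % parasitemia versus untreated controls. Group mean weight was recorded as day 3 versus day 0.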
# [6] = Toxicity in C57BL/6J mouse splenic lymphocytes after 72 hrs by Alamar blue Assay; assay type: cell-based; settings: splenic lymphocyte
# Procedure, shortened: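 Splenic lymphocytes from C57BL/6J mice washed, then stimulated with 1 μg/mL concanavalin A in RPMI/10% FBS with 50 μM β-mercaptoethanol. Seeded at 2 × 10^5 cells/well with serially diluted compound for 72 h at 37 °C, 5% CO2. Resazurin added (final 10 μM) for another 24 h; fluorescence read at ex 560/em 590 nm.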
# Mus musculus [7] = experiment: Toxicity in Plasmodium yoelii infected CF-1 mouse assessed as weight loss at 25 mg/kg, po qd for 3 days relative to control; assay type: organism-based; design: dose 25 mg/kg, route oral; settings: in vivo, 72 h; procedure, shortened: as §3
# Mus musculus [8] = experiment: Toxicity in Plasmodium yoelii infected CF-1 mouse assessed as weight loss at 5 mg/kg, po qd for 3 days relative to control; assay type: organism-based; design: dose 5 mg/kg, route oral; settings: in vivo, 72 h; procedure, shortened: as §3
# Plasmodium falciparum [9] = experiment: Antimalarial activity multidrug-resistant Plasmodium falciparum Dd2 after 72 hrs by SYBR Green I based fluorescence assay; assay type: functional, organism-based; settings: Dd2, 72 h; procedure, shortened: as §2
SMILES,Activity (Mus musculus [1]),Activity (Plasmodium yoelii [2]),Activity (Plasmodium yoelii [3]) [%],IC50 (Plasmodium falciparum [4]) [nM],Activity (Plasmodium yoelii [5]) [%],IC50 [6] [nM],Activity (Mus musculus [7]) [%],Activity (Mus musculus [8]) [%],IC50 (Plasmodium falciparum [9]) [nM]
CCC1CCCCCCCCC2=N/C(=C\c3[nH]c(-c4ccc[nH]4)cc3OC)C1=C2 (configuration not stated) [METACYCLOPRODIGININE],Toxic,Active,>99,1.7,,,,,
COC1=CC(c2ccc[nH]2)=N/C1=C\c1[nH]ccc1Cc1ccc(Cl)cc1,,,90,65,38,< 125,105,101.2,81
CCCc1cc(Cc2ccc(Cl)cc2)c(/C=C2\N=C(c3ccc[nH]3)C=C2OC)[nH]1,,,100,3,94,< 125,87.6,102.9,2.6
CCCc1cc(CCC2CCCCC2)c(/C=C2\N=C(c3ccc[nH]3)C=C2OC)[nH]1,,,100,1.7,97,< 125,84.5,101.5,1.3
CCCCCCc1cc(Cc2ccc(Cl)cc2)c(/C=C2\N=C(c3ccc[nH]3)C=C2OC)[nH]1,,,100,2,99,< 125,96,100.3,1.8
